Most compounds without a hit are left out; they make up all but 12% or so of the library.
L major viab: reduces viability of Leishmania major promastigotes. 200,000 compounds, 9% hits. AID 1063. resazurin fluorescence viability. inhibition, % at 10 µM; in the data active = inhibition above about 50%;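 note: promastigotes grown with compound for 44 hours at 28 °C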
WT yeast gro inh: growth inhibition of WT yeast, mitochondrial fusion screen; 190,000 compounds, 2.1% hits; inhibition, % at 10 µM; mitochondrial fusion phenotypic screen, WT strain; AID 1362; in the data active = inhibition above about 58%; tested in S. cerevisiae
ABCB1 block: blocks JC-1 efflux by human ABCB1 transporter. P08183. CCRF-Adr cells, flow cytometry. inhibition, % at 6.6 µM. 190,000 compounds, 0.067% hits; in the data active = inhibition above about 40%;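 note: 0% = vehicle and 100% = reference inhibitor; higher value means more JC-1 retained so stronger ABCB1 efflux block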
RAM inhibit: inhibitors of the yeast RAM network. S. cerevisiae dse1pr::URA3 reporter, 5-FOA growth OD615, 2 d; analog-sensitive cbk1-as2 kinase mutant strain. inhibition, % at 50 µM. 190,000 compounds, 1.8% hits;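 active = inhibition above a set limit, 3 SD over mean compound inhibition, cut at about 8.4% in these data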;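 note: 0% = DMSO-only wells with no growth and 100% = 10 µM 1-NA-PP1 full growth; inhibition rescues growth on 5-FOA so higher OD means more RAM inhibition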
ABCG2 block: inhibitors of human ABCG2 transporter, ABCB1 counter-screen. 190,000 compounds, 0.1% hits. inhibition, % at 6.6 µM. IgMXP3 cells, JC-1 efflux, flow cytometry. Q9UNQ0. AID 1325;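 active = inhibition above 80%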;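 note: 0% = DMSO and 100% = nicardipine control wells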
Target sequence (Q9UNQ0 whole entry, looked up): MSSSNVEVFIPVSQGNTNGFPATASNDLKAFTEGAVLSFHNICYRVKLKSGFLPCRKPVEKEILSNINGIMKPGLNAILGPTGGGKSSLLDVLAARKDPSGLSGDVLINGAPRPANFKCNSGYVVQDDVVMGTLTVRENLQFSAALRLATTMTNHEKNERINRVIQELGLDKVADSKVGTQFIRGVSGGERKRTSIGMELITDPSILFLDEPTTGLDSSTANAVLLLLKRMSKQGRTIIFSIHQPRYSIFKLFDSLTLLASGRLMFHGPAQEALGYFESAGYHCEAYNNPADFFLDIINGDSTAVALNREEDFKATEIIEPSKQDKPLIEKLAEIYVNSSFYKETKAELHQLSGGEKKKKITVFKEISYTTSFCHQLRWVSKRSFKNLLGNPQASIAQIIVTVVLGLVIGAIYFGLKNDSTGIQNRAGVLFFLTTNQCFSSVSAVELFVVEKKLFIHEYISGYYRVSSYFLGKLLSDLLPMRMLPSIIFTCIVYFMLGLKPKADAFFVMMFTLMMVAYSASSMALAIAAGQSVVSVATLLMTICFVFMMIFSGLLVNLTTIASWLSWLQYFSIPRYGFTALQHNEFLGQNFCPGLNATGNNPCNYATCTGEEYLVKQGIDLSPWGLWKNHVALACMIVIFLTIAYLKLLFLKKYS
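Times: 10 min at 25 °C | Test system: Two drug-resistant human cell lines, ABCG2 and ABCB1 | Quantity: 3 million cells/mL final, two lines in 1:1 ratio | Signal: Flow cytometry, 530 nm JC-1 signal | Dosing: Compound at 6.6 µM | Controls: Nicardipine and DMSO wells | Reagent: JC-1 as fluorescent efflux pump substrate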
The depositor's hits bear a star; x = no result shown.

SMILES | L major viab | WT yeast gro inh | ABCB1 block | RAM inhibit | ABCG2 block
Cc1cc(C)cc(NC(=S)/C(=C(\[O-])c2ccc(Cl)cc2Cl)[n+]2ccccc2)c1 | 26.6 | 5.7 | 0.1 | 3.9 | 1.1
Cc1ccc(C)c(Cn2c(O)c(N=NC(=S)Nc3ccccc3F)c3ccccc32)c1 | 95.8* | -20.6 | -1.1 | 2.7 | -3.2
O=C(COc1ccccc1-c1ccccc1)NNC(=O)NC1CCCCC1 | 1.5 | -1.8 | 0.3 | -1.0 | 13.9
O=C1/C(=C\c2ccco2)CCC/C1=C\c1ccco1 | 24.1 | 0.6 | -0.1 | 2.5 | -1.7
Cc1nn2c(nc(N3CCCCC3)c3ccccc32)c1C=O | 53.2* | 22.7 | -0.3 | 5.0 | 19.7
Cc1cc(C)c(CN2CCC(CO)(CCOc3ccccc3)CC2)cc1C | 60.3* | 15.5 | -0.1 | 1.1 | 0.0
Cc1ccc(OCC(=O)NNC(=O)C2CCCO2)c(C)c1 (centres undefined) | -7.9 | -6.8 | -0.3 | 1.4 | -2.7
CCSc1nc(N2CCCCC2)c2c(c1C#N)CCCC2 | -6.8 | 31.7 | 0.5 | 3.3 | 1.8
COc1ccc(OC)c(NC(=S)NCCSc2ccc(C)cc2)c1 | -0.9 | 66.7* | -0.1 | 3.0 | 0.6
COc1ccc(C2Nc3ccccc3C(=O)N2NS(=O)(=O)c2ccccc2)cc1 (centres undefined) | 3.8 | -8.9 | 1.6 | 1.3 | 13.7
CC(C)(C)c1ccc(CNc2ccc([N+](=O)[O-])cn2)cc1 | 8.2 | 80.0* | 0.3 | 1.9 | 5.1
O=C(NC1CC2CCCC(C1)N2Cc1ccco1)NC12CC3CC(CC(C3)C1)C2 (centres undefined) | 89.1* | -8.2 | 1.2 | 0.2 | 2.3
O=C(c1ccccc1)c1ccc(OCCCCN2CCCCC2)cc1 | 97.7* | 4.7 | 0.0 | -0.2 | -0.5
COc1ccc(Nc2ccnc(Nc3ccc(OC)cc3)n2)cc1 | 100.4* | 46.6 | 2.2 | 1.4 | 13.7
CCCN(Cc1ccccc1)C(=S)Nc1ccc(OCC)cc1 | 0.0 | 37.2 | -0.5 | -1.2 | -0.7
CN=C1SC(CC(=O)Nc2cccc(Cl)c2Cl)C(=O)N1C (centres undefined) | -2.4 | -5.7 | 0.8 | 0.9 | 4.4
Cc1cccc(NC2=C(NC(=O)c3ccccc3)C(=O)c3ccccc3C2=O)c1 | 51.9* | 33.1 | 0.4 | 2.0 | 0.1
Cc1cccc(C2CC(c3ccc(Br)cc3)Nc3nc(N)nn32)c1 (centres undefined) | 72.9* | 12.2 | -2.3 | -0.2 | -0.5
Cc1cccc(NS(=O)(=O)c2cc(C(=O)OC(C)C(=O)NCc3ccc4c(c3)OCO4)ccc2C)c1 (centres undefined) | 47.6 | -3.2 | 4.6 | 4.9 | 20.8
CCN1CCN(c2cc(C)c3cc(NC(=O)c4ccncc4)ccc3n2)CC1 | 64.7* | 7.8 | -2.5 | 0.5 | -5.8
CCCCOc1ccc(-c2cnc3ccccc3n2)cc1 | -1.6 | 22.2 | 0.7 | 2.7 | 11.9
CCCCCc1nc2sc3c(c2c(=O)n1NC(=O)c1ccc([N+](=O)[O-])cc1)CC(C)(C)OC3 | -3.6 | 80.1* | 1.1 | 2.7 | -0.8
COc1ccc(C(=O)/C=C(/C)N(C)C)cc1 | -4.6 | 2.1 | 0.0 | 1.8 | 0.9
CCOC(=O)C1=C(CNCCc2ccc(Cl)cc2)NC(=O)NC1c1ccc2c(c1)OCO2 (centres undefined) | 80.2* | 55.0 | -0.2 | 0.9 | -2.3
O=C(Nc1cc(S(=O)(=O)N2CCCCC2)ccc1Cl)c1ccccc1NS(=O)(=O)c1ccc(F)cc1 | 6.1 | 71.7* | 0.6 | 6.4 | 1.8
SMILES | L major viab | WT yeast gro inh | ABCB1 block | RAM inhibit | ABCG2 block
C/C(CCc1ccccc1)=N\NC(=O)CC(=O)NCCc1ccccc1 | -5.8 | -1.7 | 0.3 | 0.4 | 1.0
CC(=O)N1CCC(N(CCN2CCOCC2)C(=S)Nc2cc(C)ccc2C)CC1 | 31.6 | 0.4 | -0.7 | -0.4 | -5.1
Cc1ccc(S(=O)(=O)Nc2ccc(N=Nc3ccc(O)cc3)cc2)cc1 | -0.5 | 70.8* | -0.2 | 10.9* | -0.6
CCOc1cc(CNC)ccc1OCC(=O)NC(C)(C)C | 4.4 | 20.5 | 0.8 | 2.5 | 8.2
Cc1ccc(S(=O)(=O)Nc2cc(C(=O)Nc3cc(C)cc(C)c3)ccc2Cl)cc1 | 1.6 | 31.4 | -1.4 | 3.6 | 10.7
CN(C)CCCNC(=O)c1cc2c3ccccc3n(C)c2s1 | 90.7* | -7.2 | 0.8 | 0.6 | 4.4
S=c1cnc2ccccc2[nH]1 | 6.6 | 6.1 | -0.6 | -0.5 | -1.5
O=C(NNC(=O)C1CCN(c2ncccn2)CC1)c1ccncc1 | -4.9 | -9.9 | -0.1 | 0.1 | -0.6
C/C(=N\N=C(/N)SC1CC(=O)N(c2ccccc2)C1=O)c1cccs1 (centres undefined) | 14.4 | 22.2 | 0.3 | 4.8 | 1.7
COc1ccc(Cl)cc1NC(=O)CN1C(=O)CC(C)S(=O)(=O)c2ccccc21 (centres undefined) | -8.7 | -2.0 | 0.8 | 2.4 | 0.1
COc1cc(C(=O)NC(=S)N(CCc2ccccc2)CCc2ccccc2)cc(OC)c1OC | 99.3* | 48.2 | 1.1 | 4.7 | -4.3
CCN1CCN(c2cc(C)c3cc(NC(=O)c4cccnc4Cl)ccc3n2)CC1 | 99.4* | 3.0 | 0.3 | 0.9 | 2.5
CCOC(=O)c1ccc2nc(C)cc(Nc3cccc(C(=O)O)c3)c2c1 | -6.2 | 0.6 | 0.3 | 3.9 | 0.5
O=C(NN=C(Cc1ccccc1)Cc1ccccc1)c1ccccc1O | 61.1* | 77.0 | 0.3 | 2.5 | 1.4
C#CCn1c(=NC(=O)c2sc3ccccc3c2Cl)sc2cc(S(N)(=O)=O)ccc21 | -6.4 | 0.9 | -0.9 | 4.0 | -5.8
CC[n+]1ccc(/C=C/c2ccc(N(C)C)cc2)c2ccccc21 | 100.3* | 86.6* | 0.3 | 3.2 | 0.0
Cc1cc(C)nc(-n2nc(C)cc2Nc2ccccc2)n1 | 51.8* | 72.4* | 0.7 | 0.5 | 11.5
O=S(=O)(N/N=C1\CC(c2ccccc2)Oc2ccccc21)c1ccccc1 (centres undefined) | 29.9 | 55.1 | 0.7 | 4.3 | 0.5
Cc1ccc([N+](=O)[O-])cc1-c1ccc(/C=C(\C#N)c2[nH]nc(N)c2C#N)o1 | 74.6* | -48.3 | -2.0 | 6.6 | -23.4
Cc1ccc(NC(=S)N(CCCN2CCCC2)Cc2cccn2Cc2ccc(Cl)cc2)cc1C | 100.5* | 76.4* | 1.1 | 4.5 | 2.0
Cc1nn(C(=O)Cn2cc([N+](=O)[O-])cn2)c(C)c1Cl | -6.8 | -13.9 | 0.3 | 1.0 | 0.8
COCCNCC#CCOc1ccc(OC)cc1 | -3.3 | -5.0 | 0.5 | 2.7 | 2.7
CCOC(=O)/C(=C\c1ccc(Cl)cc1)c1nc2sc(C)c(C)c2c(=O)[nH]1 | 100.3* | 49.9 | 0.2 | 3.2 | -0.4
